This note sets out measurements from ChEMBL document CHEMBL3877303 (J Med Chem, 2017).

Active and inactive are the calls of the source. The rule behind the calls is not given here.

Data set [1] is described as follows: Antiproliferative activity against human MV4-11 cells measured after 72 hrs by CellTiter-Glo or CCK8 assay. Type of data set: functional. The note with it: MV4-11, 72 h. Put shortly:
(§1)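 Cells at 1 to 2.5×10^4 cells/mL were incubated with a range of compound concentrations for 72 h. Viability was read by CellTiter-Glo luminescence or CCK-8 absorbance (450/655 nm) and normalized to DMSO control. GI50 came from curve fitting, with triplicate testing.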
For orientation: Cellular ATP, detected with luciferase, serves as a proxy for viable cell number.

Data set [2] can be described thus: Antiproliferative activity against human GIST48B cells measured after 72 hrs by CellTiter-Glo or CCK8 assay. It counts as functional. Put shortly: as §1
The target in data set [3] is Tyrosine-protein kinase Blk (Homo sapiens, UniProt P51451). The data set can be described thus: Inhibition of Tel-fused BLK (unknown origin) expressed in BAF3 cells assessed as growth inhibition measured after 72 hrs by CellTiter-Glo or CCK8 assay. Type of data set: cell-based. A digest of the protocol: (§2)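 BaF3 lines were made by retroviral transduction with kinase-fusion MSCV vectors packaged in HEK293T cells. Cells were selected with puromycin for 48 h, then selected again without IL-3 so growth depends on the introduced kinase. […] They were seeded at 1 to 2.5×10^4 cells/mL with compound dilutions and incubated 72 h. Viability was read by CellTiter-Glo luminescence or CCK-8 absorbance (450/655 nm), normalized to DMSO control; GI50 was curve-fitted from triplicate tests.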
Chain of Tyrosine-protein kinase Blk (P51451 2-505 limits assumed): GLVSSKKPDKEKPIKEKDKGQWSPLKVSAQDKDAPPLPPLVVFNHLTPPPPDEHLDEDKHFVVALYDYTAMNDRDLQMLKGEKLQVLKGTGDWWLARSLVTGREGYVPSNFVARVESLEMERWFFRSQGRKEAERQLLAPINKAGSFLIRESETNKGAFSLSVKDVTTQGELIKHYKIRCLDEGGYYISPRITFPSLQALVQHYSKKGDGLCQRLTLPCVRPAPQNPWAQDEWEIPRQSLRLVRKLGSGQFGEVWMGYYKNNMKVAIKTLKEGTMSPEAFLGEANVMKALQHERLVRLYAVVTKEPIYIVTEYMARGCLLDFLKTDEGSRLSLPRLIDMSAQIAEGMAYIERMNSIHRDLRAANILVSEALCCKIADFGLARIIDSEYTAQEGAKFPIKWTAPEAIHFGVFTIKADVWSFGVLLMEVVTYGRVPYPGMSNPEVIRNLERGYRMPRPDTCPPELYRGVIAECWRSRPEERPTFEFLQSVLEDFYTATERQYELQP

The target in data set [4] is T1, BCR/ABL p210 fusion protein (Homo sapiens, UniProt A1Z199). Briefly: Inhibition of BCR/ABL p210 fusion protein mediated signaling pathways assessed as reduction in ERK phosphorylation at T202/Y204 in human KU812 cells at 0.01 to 3 uM measured after 2 hrs by immunoblotting. It counts as cell-based. Put shortly:
(§3)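 After an ice-cold PBS wash, cells were lysed in RIPA buffer (50 mM Tris pH 8.0) with protease and phosphatase inhibitors, and protein was quantified by BCA. Lysates were run on SDS-PAGE, transferred to PVDF and blocked in 5% milk/TBST. Phospho- and total proteins were probed by immunoblot with ECL detection; β-actin served as loading control.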
(Immunoblotting shows a protein as a band on a membrane.)

Data set [5] can be described thus: Antiproliferative activity against human GISTT1 cells measured after 72 hrs by CellTiter-Glo or CCK8 assay. Type of data set: functional. The settings on record: GISTT1, 72 h. A digest of the protocol: as §1
The nature of data set [6]: Anticancer activity against human K562 cells xenografted in nu/nu mouse assessed as tumor growth inhibition at 100 mg/kg administered daily via oral gavage measured 28 days post compound treatment relative to vehicle-treated control. Type of data set: functional. The settings on record: 672 h, read-out: TGI. A digest of the protocol: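 Female nu/nu mice received ten million K562 cells subcutaneously in the right flank, in PBS mixed 1:1 with Matrigel. Daily oral gavage began at 200-400 mm³ tumor size, with 4 or 5 mice per group. Dosing was 25, 50 or 100 mg/kg/d or vehicle (0.5% methylcellulose/0.4% Tween80) for 28 days. Body weight and tumor size were normalized to initial values, and final tumor weight was recorded. Data are mean ± SEM.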

A short description of data set [7]: Antiproliferative activity against human GIST882 cells measured after 72 hrs by CellTiter-Glo or CCK8 assay. It counts as functional. The settings on record: GIST882, 72 h. Put shortly: as §1
The nature of data set [8]: AUC (0 to t) in Sprague-Dawley rat at 10 mg/kg, po. Type of data set: ADME, organism-based. The settings on record: in vivo. A digest of the protocol:
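Male Sprague-Dawley rats aged six to eight weeks were fasted overnight and then dosed iv or orally. Blood (~0.2 mL) was drawn from the jugular vein into heparin and kept on ice. Sampling was at 1 min to 8 h for iv and 5 min to 24 h for oral. Plasma was separated by centrifugation at 2-8 °C and stored at -80 °C until analysis.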

Data set [9] deals with T2, Discoidin domain-containing receptor 2 (Homo sapiens) (UniProt Q16832).
T2 sequence (whole entry): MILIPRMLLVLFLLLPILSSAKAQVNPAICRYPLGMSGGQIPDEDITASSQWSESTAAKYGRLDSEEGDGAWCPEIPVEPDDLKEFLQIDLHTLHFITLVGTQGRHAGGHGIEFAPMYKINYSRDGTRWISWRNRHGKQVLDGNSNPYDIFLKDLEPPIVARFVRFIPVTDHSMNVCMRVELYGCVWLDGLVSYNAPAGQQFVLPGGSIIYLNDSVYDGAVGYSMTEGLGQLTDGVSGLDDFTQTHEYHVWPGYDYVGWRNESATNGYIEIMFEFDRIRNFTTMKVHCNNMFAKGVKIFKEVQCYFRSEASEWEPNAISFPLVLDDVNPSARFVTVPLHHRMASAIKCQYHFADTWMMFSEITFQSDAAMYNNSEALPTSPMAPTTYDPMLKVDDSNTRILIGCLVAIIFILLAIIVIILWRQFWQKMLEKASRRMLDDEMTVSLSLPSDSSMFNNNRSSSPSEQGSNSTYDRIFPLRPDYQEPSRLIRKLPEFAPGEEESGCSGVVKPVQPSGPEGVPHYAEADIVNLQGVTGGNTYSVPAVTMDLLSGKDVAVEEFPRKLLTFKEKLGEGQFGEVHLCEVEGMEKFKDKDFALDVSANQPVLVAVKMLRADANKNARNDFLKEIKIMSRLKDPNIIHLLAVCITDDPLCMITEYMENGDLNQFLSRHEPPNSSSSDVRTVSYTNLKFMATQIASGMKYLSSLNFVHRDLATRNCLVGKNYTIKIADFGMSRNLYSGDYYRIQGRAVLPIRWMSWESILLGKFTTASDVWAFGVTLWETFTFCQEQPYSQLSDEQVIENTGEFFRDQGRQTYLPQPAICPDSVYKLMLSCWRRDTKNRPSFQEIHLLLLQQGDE
The data set can be described thus: Inhibition of BCR-fused DDR2 (unknown origin) expressed in BAF3 cells assessed as growth inhibition measured after 72 hrs by CellTiter-Glo or CCK8 assay. Type of data set: cell-based. Put shortly: as §2

The nature of data set [10]: Antiproliferative activity against human Rec1 cells measured after 72 hrs by CellTiter-Glo or CCK8 assay. Type of data set: functional. The settings on record: Rec1, 72 h. Put shortly: as §1
Data set [11] concerns the target T1, BCR/ABL p210 fusion protein. The data set can be described thus: Inhibition of BCR/ABL p210 fusion protein mediated signaling pathways assessed as reduction in CrkL phosphorylation at Y207 in human KU812 cells at 0.01 to 3 uM measured after 2 hrs by immunoblotting. It counts as cell-based. A digest of the protocol: as §3
Data set [12] in a line: Antiproliferative activity against human U937 cells measured after 72 hrs by CellTiter-Glo or CCK8 assay. Type of data set: functional. The note with it: U-937, 72 h. Put shortly: as §1
Data set [13] in a line: Growth inhibition of mouse BAF3 cells measured after 72 hrs by CellTiter-Glo or CCK8 assay. Type of data set: cell-based. A digest of the protocol:
as §1

Data set [14] is described as follows: Antiproliferative activity against CHO cells measured after 72 hrs by CellTiter-Glo or CCK8 assay. It counts as cell-based, Cricetulus griseus. The settings on record: chinese hamster. Put shortly:
as §1

A short description of data set [15]: Antiproliferative activity against human MOLM14 cells measured after 72 hrs by CellTiter-Glo or CCK8 assay. Type of data set: functional. The settings on record: MOLM-14, 72 h. Put shortly:
as §1

Data set [16] can be described thus: Antiproliferative activity against human HL60 cells measured after 72 hrs by CellTiter-Glo or CCK8 assay. It counts as functional. The settings on record: HL-60, 72 h. Put shortly:
as §1

Data set [17] addresses Vascular endothelial growth factor receptor 2 (Homo sapiens) (UniProt P35968). Briefly: Inhibition of Tel-fused VEGFR2 (unknown origin) expressed in BAF3 cells assessed as growth inhibition measured after 72 hrs by CellTiter-Glo or CCK8 assay. It counts as cell-based. A digest of the protocol: as §2
Data set [18] addresses Mast/stem cell growth factor receptor Kit (Homo sapiens, UniProt P10721). The settings on record: 1 uM.

Chain of Vascular endothelial growth factor receptor 2 (Homo sapiens) (P35968 whole entry, the tested form may be a part): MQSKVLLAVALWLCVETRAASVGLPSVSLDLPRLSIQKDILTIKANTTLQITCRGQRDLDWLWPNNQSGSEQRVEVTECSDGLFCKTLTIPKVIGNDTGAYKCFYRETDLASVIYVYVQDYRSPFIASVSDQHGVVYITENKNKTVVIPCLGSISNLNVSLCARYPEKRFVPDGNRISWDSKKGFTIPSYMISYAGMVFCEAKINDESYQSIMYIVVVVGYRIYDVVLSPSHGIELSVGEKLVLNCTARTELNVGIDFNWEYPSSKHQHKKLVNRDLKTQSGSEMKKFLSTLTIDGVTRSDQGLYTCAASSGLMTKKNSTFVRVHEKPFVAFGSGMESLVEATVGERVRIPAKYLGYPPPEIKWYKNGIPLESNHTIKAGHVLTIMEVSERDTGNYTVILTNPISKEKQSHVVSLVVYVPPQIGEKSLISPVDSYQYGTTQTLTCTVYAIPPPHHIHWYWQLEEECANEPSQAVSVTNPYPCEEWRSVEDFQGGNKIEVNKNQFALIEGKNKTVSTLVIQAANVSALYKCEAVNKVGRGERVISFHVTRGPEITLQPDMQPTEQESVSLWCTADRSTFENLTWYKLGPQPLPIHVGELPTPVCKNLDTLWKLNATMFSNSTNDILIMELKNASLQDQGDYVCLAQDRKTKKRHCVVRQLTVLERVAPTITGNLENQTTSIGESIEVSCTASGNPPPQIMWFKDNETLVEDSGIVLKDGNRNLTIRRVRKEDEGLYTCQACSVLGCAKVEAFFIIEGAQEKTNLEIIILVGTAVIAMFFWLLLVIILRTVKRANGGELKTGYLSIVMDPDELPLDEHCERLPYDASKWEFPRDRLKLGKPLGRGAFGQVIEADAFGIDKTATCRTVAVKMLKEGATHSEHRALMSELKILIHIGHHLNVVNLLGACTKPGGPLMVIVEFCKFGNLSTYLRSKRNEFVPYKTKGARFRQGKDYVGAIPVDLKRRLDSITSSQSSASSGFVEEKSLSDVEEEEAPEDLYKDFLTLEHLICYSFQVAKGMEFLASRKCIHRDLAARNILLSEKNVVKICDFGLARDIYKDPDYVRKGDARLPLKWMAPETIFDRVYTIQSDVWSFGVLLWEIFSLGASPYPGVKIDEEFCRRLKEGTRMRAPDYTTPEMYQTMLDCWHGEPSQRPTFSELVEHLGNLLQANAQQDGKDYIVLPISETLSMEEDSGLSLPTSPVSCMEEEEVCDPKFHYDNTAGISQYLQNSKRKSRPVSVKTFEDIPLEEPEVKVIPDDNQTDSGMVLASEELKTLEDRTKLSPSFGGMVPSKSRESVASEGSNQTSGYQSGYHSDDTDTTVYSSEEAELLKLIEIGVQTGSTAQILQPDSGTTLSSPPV
T1 sequence (A1Z199 1-97): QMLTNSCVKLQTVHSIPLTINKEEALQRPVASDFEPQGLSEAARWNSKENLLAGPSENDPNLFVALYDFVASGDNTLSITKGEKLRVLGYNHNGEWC
Chain of Mast/stem cell growth factor receptor Kit (P10721 whole entry): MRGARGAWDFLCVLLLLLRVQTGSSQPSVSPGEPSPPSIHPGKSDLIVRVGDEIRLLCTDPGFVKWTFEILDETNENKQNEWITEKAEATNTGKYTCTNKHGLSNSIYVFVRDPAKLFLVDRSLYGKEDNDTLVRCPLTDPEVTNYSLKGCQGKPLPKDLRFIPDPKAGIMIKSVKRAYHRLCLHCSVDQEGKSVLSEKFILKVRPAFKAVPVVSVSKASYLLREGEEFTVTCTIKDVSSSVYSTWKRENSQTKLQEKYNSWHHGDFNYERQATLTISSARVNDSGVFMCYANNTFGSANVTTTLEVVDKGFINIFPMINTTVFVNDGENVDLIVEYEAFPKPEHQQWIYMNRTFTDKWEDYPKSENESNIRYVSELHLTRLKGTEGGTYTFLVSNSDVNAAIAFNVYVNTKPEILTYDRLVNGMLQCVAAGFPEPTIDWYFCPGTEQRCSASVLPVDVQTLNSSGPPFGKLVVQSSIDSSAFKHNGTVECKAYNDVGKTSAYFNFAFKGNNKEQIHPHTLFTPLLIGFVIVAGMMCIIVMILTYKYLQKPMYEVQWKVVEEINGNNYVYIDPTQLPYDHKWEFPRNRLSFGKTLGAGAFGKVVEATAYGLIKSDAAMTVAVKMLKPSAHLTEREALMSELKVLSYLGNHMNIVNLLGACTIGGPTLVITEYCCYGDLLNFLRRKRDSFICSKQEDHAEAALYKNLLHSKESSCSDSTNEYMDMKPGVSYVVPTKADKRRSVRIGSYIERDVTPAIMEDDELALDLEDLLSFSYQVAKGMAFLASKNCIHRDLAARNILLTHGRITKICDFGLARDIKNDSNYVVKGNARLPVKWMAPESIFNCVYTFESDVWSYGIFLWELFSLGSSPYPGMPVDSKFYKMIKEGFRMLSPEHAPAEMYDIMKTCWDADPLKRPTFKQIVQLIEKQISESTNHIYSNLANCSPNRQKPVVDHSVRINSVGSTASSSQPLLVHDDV

On to `Cc1ccc(C(=O)N2CCC(Oc3cc(NC(=O)c4ccc(CN5CCN(C)CC5)c(C(F)(F)F)c4)ccc3C)CC2)cn1`, for which the GI50 (commonly the concentration that inhibits growth by half) in data set [1] is 8.14 µM; in [2], 3.96 µM; in data set [3] it was 0.658 µM; in data set [5], 0.023 µM; in [7] it was 0.095 µM; in data set [9], 6.08 µM. The GI50 in data set [10] was 3.47 µM; in data set [12], 5.73 µM; in data set [15], 8.49 µM; in data set [16], 7.34 µM; in data set [17], 0.035 µM. For the same compound, the inhibition entry in data set [4] and in [11] was “Active” each time. Further, the inhibition in vivo at 100 mg/kg in data set [6] is 66.8%. For the same compound, the AUC(0-t) (usually the area under the concentration-time curve up to a stated or last time point) in data set [8] was 2420 ng·h/mL. The GI50 at 72 h in data set [13] and in data set [14] was > 10 µM in each case.

Take `Cc1ccc(NC(=O)c2ccc(CN3CCN(C)CC3)cc2)cc1Nc1nccc(-c2cccnc2)n1` [IMATINIB]: the GI50 in data set [1] is > 10 µM; in data set [2], > 10 µM; in data set [3], > 10 µM; in data set [5], 0.008 µM; in [7], 0.014 µM; in data set [9] it was > 10 µM. The GI50 in [10], in data set [12], in [15], in [16] and in data set [17] was > 10 µM each time. Further, the inhibition in vivo at 100 mg/kg in data set [6] came to 31.9%. Further, in [18], the inhibition result was “Active”. For the same compound, the GI50 at 72 h in [13] and in data set [14] was > 10 µM in each case.
